Data on 48 sequences can be found in the EternaBench riboswitch data.

The series relates to MS2 coat protein. The experiment in a line: apparent Kd, MS2 coat protein; higher = weaker binding; RNA-MaP array; FMN 200 µM where present. The procedure, abridged: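 Binding was read on Illumina sequencing-chip clusters where stalled E. coli RNA polymerase had transcribed each design. A titration of SNAP-549-labelled MS2 coat protein began at 0.7 or 1.5 nM and doubled to 3 µM, once without ligand and once with constant ligand, in 100 mM Tris-HCl pH 7.5, 80 mM KCl, 4 mM MgCl2, BSA, DTT, yeast tRNA and Tween-20. The apparent Kd is the median of filtered per-cluster binding-curve fits, based on green signal normalised to red-channel RNA signal and control-cluster median Fmax.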

The mark [1] stands for this setting: designed as: OFF switch for flavin mononucleotide, no ligand.
Setting [2] is: ligand present: flavin mononucleotide, designed as: OFF switch for flavin mononucleotide.
Setting [3] is: designed as: ON switch for flavin mononucleotide, no ligand.
[4] abbreviates: ligand present: flavin mononucleotide, designed as: ON switch for flavin mononucleotide.

The apparent Kd is the concentration giving half-maximal binding under the conditions of the assay.

Consider “ACCAUUUACUAAUCUUCUAUACAUGAGGAUCACCCAUGUUUUGAGGAUAUCAGCGUGAAACACGCUGAGAAGGCAAAACAUUCG”, for which the “apparent Kd” value worked out at 72 nM under setting [1] and 393 nM under setting [2].
For the sequence “AUUUUUUAUGUAGGAUAUGCUUGUGGUAAGAUAGCAGAAGGACAUGAGGAUCACCCAUGUUAAUGAUAGAGAUUUUAGGUUGGU”, the “apparent Kd” value runs as follows: under setting [1], 42.6 nM; under setting [2], 69.2 nM.
Consider “GUGAAGUAAGGAUAUACAUGAGGAUCACCCAUGUAAGGGAAGGUGAUGGGAGUAGAUAGUAGAAGGUACGAGGA”, for which the “apparent Kd” value runs as follows: under setting [1], 120 nM; under setting [2], 81.9 nM.
Taken in the same sequence, the figures for “CCCUCACAUGAGGAUCACCCAUGUCAGGAUAUCUCACAUCGGCCUUAGGCCGAUGUCUAGAGAAGGGACGUAUC” were 22.1 nM and 29.5 nM.
As for “AAGAAGUCAGGAUAUGCAUGGCGGGACUUGCGUCGUGGCGUGCAGAAGGGACAUGAGGAUCACCCAUGUGGAGG”, the “apparent Kd” value reads like this: under setting [1], 162 nM; under setting [2], 222 nM.
Taken in the same sequence, the figures for “AGAAACUACGAGAAGGACAUAUGAUUCUUCAGAUACAUGAGGAUCACCCAUGUAGGAUAUCGUAGUUUCAGGAUCGUGAGAUCA” were 14 nM and 97.7 nM.
Consider “UUACAGUGCGGGUAGGAUAUGUAGGGUGGUACAUGAGGAUCACCCAUGUAUCCACCCUUCGACCGGCAGAAGGGCCUAUCACUGC”, for which the “apparent Kd” value by setting is: under setting [3], 15.9 nM; under setting [4], 13.6 nM.
In the case of “AUACUCAUGUAAGGAUAUGCAGCCGUUUCGGCUGCAGAAGGUACUAUAAUACAUGAGGAUCACCCAUGUCUUUUUAAUUUUUAC”, the “apparent Kd” value under setting [3] was 281 nM and the “apparent Kd” value under setting [4] was determined as 38.9 nM.
With “ACCAUGGUACAGAAGGGCAAUUUAUUUAUUUAUUAUUUAGUACUGCAUUGCAGGAUAUGUUUAACAUGAGGAUCACCCAUGUAC”, the “apparent Kd” value by setting is: under setting [3], 31.8 nM; under setting [4], 21.4 nM.
Taken in the same sequence, the figures for “CUACAUGAGGAUCACCCAUGUGCACGCCAGAUCGGUGUGCGCAGAAGGGCCAUGGAGAAAGCCAGGCAGGAUAUGCAAAGGGCU” were 353 nM and 162 nM.
On to “GUAGCUAUCGGAGGAUAUUCAUACCGGAAACGGACAUGAGGAUCACCCAUGUGGCGAAAGCCUUGGGAGAAGGCCGAUCGCUAC”, for which the “apparent Kd” value is 239 nM under setting [3] and 8.45 nM under setting [4].
As for “GCUGCAUGUGAGAAGGCGAUCAUGAAACAUGAUCGAGGAUAUCAUGUAAACAUGAGGAUCACCCAUGUAUGGGUAUUAAGCAGC”, the “apparent Kd” value under setting [4] was 59.3 nM.
Regarding “AUCAGCUCGUCAGGAUAUUCGUCACUGCGUCAGCAGUGUGGUAAGAUCACAUGAGGAUCACCCAUGUAGAAGGGACGAGCUGAU”, the “apparent Kd” value was 8.23 nM under setting [1] and 19.2 nM under setting [2].
“GCUUUUCUAGCCAAGUGGUAGAGCGCAGAAGGCCAACAUGAGGAUCACCCAUGUAUAAAGAACAUGGAGGAUAUGCGUCACCUU”: the “apparent Kd” value under setting [3] was 73.7 nM and the “apparent Kd” value under setting [4] was 6.5 nM.
Take “GCUACGCCUGACAUGAGGAUCACCCAUGUUAGAUUGUUAUGUCAGGAUAUAGUCUAGAAACUAGACUAGAAGGGAUGUGUAGCU”: the “apparent Kd” value was 872 nM under setting [3] and 112 nM under setting [4].
As for “CUUGUGUUAGGAUAUGCGCCCUGCAGAAGCAGGGCCAGAGAGCAGAAGGAACAUGAGGAUCACCCAUGUGUGAC”, the “apparent Kd” value is, setting by setting: under setting [1], 65.5 nM; under setting [2], 53.7 nM.
As for “UUGGACGUCGUAGGAUAUGUAGGAUAUUCCUACAUGAGGAUCACCCAUGUUGACAUGGAAGAAGGACAGAAGGCCGAUGUCCAU”, the “apparent Kd” value was found to be 409 nM under setting [3] and 4.87 nM under setting [4].
Consider “AUAACUGUACGAGGAUAUCCAAGGGCAGCCCUAGGAGAAGGCGUACAUGAGGAUCACCCAUGUACUAUAUGGAGUUCGCUCGUG”, for which the “apparent Kd” value was determined as 30.7 nM under setting [1] and 88.4 nM under setting [2].
On to “UGUUGAUAGCAGAAGGACAUGAGGAUCACCCAUGUAAGGUUACAAAUACAUGUAGGAUAUGCUAUUGACUAAGAGUGAGCGUUC”, for which the “apparent Kd” value reads like this: under setting [1], 43.4 nM; under setting [2], 565 nM.
Turning to “AUACAUGAGGAUCACCCAUGUUACUGGGUCUAUAUAGAACGUAGAAGGAUGAUAUUAUAAAUAUCAUAGGAUAUACUAUUUUGU”, the “apparent Kd” value is, setting by setting: under setting [1], 29.9 nM; under setting [2], 35.3 nM.
As to “UAAUCUCAGAUAGGAUAUAUAGGAUAACUUAAGACCUAACAUGAGGAUCACCCAUGUGAUUAUUCGUAGAAGGAUCAUUGACCC”, under setting [4], the “apparent Kd” value came to 171 nM.
As for “GGAUAGGACAGAGGAUAUACGUGCUCGAGAUACUAGCAAAAUUUCCUCACAUGAGGAUCACCCAUGUAGAAGGCUGUCCUAUCG”, the “apparent Kd” value under setting [1] was determined as 28.7 nM and the “apparent Kd” value under setting [2] amounted to 255 nM.
Regarding “AGAACACAUGAGGAUCACCCAUGUGAGGAUAUCGAUGUCCCAGGGCGGGUGCGGGACUCGAGAAGGCACUUGGA”, the “apparent Kd” value by setting is: under setting [1], 41.9 nM; under setting [2], 88 nM.
On to “UUGGAAAACAUGAGGAUCACCCAUGUGAAGCCGGCUAGUACACAGGAUAUCCAGAACGCCGAGUUGGAGAAGGGUGAUCAGUCG”, for which the “apparent Kd” value was determined as 38 nM under setting [3] and 80.4 nM under setting [4].
“UCAUCAGCGGGCGGGUCGGUUGGACAUGAGGAUCACCCAUGUAGAAGGACCGGUGGACUCCGGCGGUAGGAUAUACAUUUGGUG”: the “apparent Kd” value under setting [1] was 16.1 nM and the “apparent Kd” value under setting [2] came to 26.3 nM.
Taken in the same sequence, the figures for “AAUAGGGUCGUAAUAGCUAGCACAUGAGGAUCACCCAUGUACAGAAGGCGAGCCAAGGCGGCAAUCGAGGAUAUGUAGCAGGGU” were 19.5 nM and 29.9 nM.
Take “GGAGCGAGCACAGGAUAUAGGCUAAAGGCUAGUCUAGAAGGGUGGGAUCAGACAUGAGGAUCACCCAUGUGUGUUUUUGCUCCA”: the “apparent Kd” value turned out to be 86.3 nM under setting [3] and 686 nM under setting [4].
Consider “UCAGAUGUACAUGAGGAUCACCCAUGUCAUAUGCCCGUGACACAGGAUAUCCAGGAUAGGCCAAAGGAGAAGGGUGAUCCGCGG”, for which the “apparent Kd” value is, setting by setting: under setting [3], 103 nM; under setting [4], 158 nM.
In the case of “GCGUCAGAAUUAAUUGUGACAGACAGAAGGCAAUAGUUCAUGUCAGACAUGAGGAUCACCCAUGUUGAGGAUAUGUAUUGACAC”, the “apparent Kd” value is, setting by setting: under setting [1], 5.62 nM; under setting [2], 5.65 nM.
Turning to “CCGCCCUGAGGAUAUCCACCCUCAUACAUGAGGAUCACCCAUGUUCACCCUUGGGUUCCCGGAGAAGGCAGCCUUC”, the “apparent Kd” value is, setting by setting: under setting [1], 566 nM; under setting [2], 548 nM.
Turning to “CCAUGGUGGGCAGGAUAUCGUCCAGCUUGCGGACGAGAAGGGCUAGAACAUGAGGAUCACCCAUGUGAAAAGCGGGUUGUCCAA”, the “apparent Kd” value by setting is: under setting [1], 27.8 nM; under setting [2], 145 nM.
The like results for “GAGCCAUCGUGAGAUGGCUAACAUACAUGAGGAUCACCCAUGUAGGAUAUCGAUUGCUUUGCAGUCGAGAAGGACAUGUUUAAU” were, in that order, 26.3 nM and 43.1 nM.
Consider “UGAUGACCUGUACCUAGUUGGUGACAUGAGGAUCACCCAUGUCAGGAUAUCGGGUUUGAAAACAACGAGAAGGGACAACGGGCG”, for which the “apparent Kd” value came out at 12.6 nM under setting [1] and 13 nM under setting [2].
On to “GCUGUCGCAUGAGGAUAUGGUCAGCUUUGCUGACCAGAAGGCAUGUCAAUAGACAUGAGGAUCACCCAUGUAGUAAAGACAGCU”, for which the “apparent Kd” value was determined as 375 nM under setting [3] and 33.9 nM under setting [4].
Take “GGCGGGAAUGAGAAGGGUCACAUGAGGAUCACCCAUGUGCUCUUCGCCGUGACAGGAUAUCAUUGCCGUCAGGUUAGAUUUUUG”: the “apparent Kd” value runs as follows: under setting [1], 8.42 nM; under setting [2], 24.7 nM.
With “AAUAAACGCACAGGAUAUAGCAUCGACGUUGAGAACUUAAAGACGUCGAUGCUAGAAGGGUGAAAACAUGAGGAUCACCCAUGU”, the “apparent Kd” value amounted to 87.6 nM under setting [3] and 18.7 nM under setting [4].
For “UGGUACUAGGGAGGAUAUGGGAAGAUACAUGAGGAUCACCCAUGUUUAAGGAUGCCGAGAGGCAACUAGAAGGCCCUAGUACCU”, the “apparent Kd” value by setting is: under setting [3], 851 nM; under setting [4], 97 nM.
Turning to “UUGUUCUGAGGAUAUACAUGAGGAUCACCCAUGUGUUUCUGCUUGGUGUCUUGCGUAUGUAGAAGGCUGUUCUC”, the “apparent Kd” value is, setting by setting: under setting [1], 36.5 nM; under setting [2], 36.3 nM.
For the sequence “GGAUAGGACAGAGGAUAUACGUGCUAGAGAUAGUAGCAAAAUUUCCUCACAUGAGGAUCACCCAUGUAGAAGGCUGUCCUAUCG”, the “apparent Kd” value under setting [1] worked out at 19.6 nM and the “apparent Kd” value under setting [2] stood at 365 nM.
In the case of “GCACUGGAUGUAGGAUAUCAGGACGAUAAGUCCUGAGAAGGACAUGAGGAUCACCCAUGUACACAAAACCAGUGCUAUAAUAUA”, the “apparent Kd” value amounted to 13.7 nM under setting [1] and 18.8 nM under setting [2].
In the case of “GCCUUAUCCGUCAGGAUAUACAGCCGCUAGUUGUUGUAGAAGGGACAUGAGGAUCACCCAUGUACGUACCAUUG”, the “apparent Kd” value is 20.3 nM under setting [1] and 30.7 nM under setting [2].
In the case of “UGGAUGUGGGUUCCACAUGAGGAUCACCCAUGUACCGAUGAGAGAAGGCGCGCUGGAUCACAGGGCGAGGAUAUCUACAUUCAA”, the “apparent Kd” value runs as follows: under setting [1], 6.06 nM; under setting [2], 13.1 nM.
As for “AUUAUAUAGUUAGGAUAUUGAUUAUUAUUUUAACAUGAGGAUCACCCAUGUAGCCUUAUGUAUAACAAGAAGGAACAUUUAUUA”, the “apparent Kd” value was 114 nM under setting [1] and 132 nM under setting [2].
Consider “UCCUCGGUACGAGGAUAUUCACGACGGUGUUCGGAAGAAGGCGUACAUGAGGAUCACCCAUGUCCGUCGAAAGGACUAACCGGG”, for which the “apparent Kd” value under setting [1] was 49 nM and the “apparent Kd” value under setting [2] turned out to be 68.5 nM.
Regarding “UUUUUCUGUGUGAGGAUAUACUUUGUUUGGUCGUUGUAGAAGGCACAUGAGGAUCACCCAUGUAGUUUGUUGUG”, the “apparent Kd” value was 23.9 nM under setting [1] and 33.1 nM under setting [2].
For “ACAUGAGGAUCACCCAUGUUAUAUGGGAAUUAAUUUAUUUGUAGAAGGAUGUUUUCUUGUUAGUCAUAGGAUAUACUAUUAAAU”, the “apparent Kd” value is, setting by setting: under setting [1], 255 nM; under setting [2], 158 nM.
Consider “ACACGACAUGAGGAUCACCCAUGUGAGGAUAUCGAUCUACACUAUGCCCAUAGUCUCUCGAGAAGGCACACUAA”, for which the “apparent Kd” value is, setting by setting: under setting [1], 30.6 nM; under setting [2], 31.7 nM.
As for “AGCUGUGGCCGAGGAUAUCUGAACUUUCAAACCGAAAUAUAAUCGGACAUGAGGAUCACCCAUGUAGAGAAGGCGGUCUCAGCA”, the “apparent Kd” value under setting [1] was 16 nM and the “apparent Kd” value under setting [2] stood at 13.6 nM.
